These results are taken from ChEMBL document CHEMBL1127348, “3-Amino-5,5-dimethylhexanoic acid. Synthesis, resolution, and effects on carnitine acyltransferases” (J Med Chem, 1994).

The target of data set [1] is T1, Carnitine O-palmitoyltransferase 2, mitochondrial (Rattus norvegicus, UniProt P18886).
T1 sequence (P18886 whole entry): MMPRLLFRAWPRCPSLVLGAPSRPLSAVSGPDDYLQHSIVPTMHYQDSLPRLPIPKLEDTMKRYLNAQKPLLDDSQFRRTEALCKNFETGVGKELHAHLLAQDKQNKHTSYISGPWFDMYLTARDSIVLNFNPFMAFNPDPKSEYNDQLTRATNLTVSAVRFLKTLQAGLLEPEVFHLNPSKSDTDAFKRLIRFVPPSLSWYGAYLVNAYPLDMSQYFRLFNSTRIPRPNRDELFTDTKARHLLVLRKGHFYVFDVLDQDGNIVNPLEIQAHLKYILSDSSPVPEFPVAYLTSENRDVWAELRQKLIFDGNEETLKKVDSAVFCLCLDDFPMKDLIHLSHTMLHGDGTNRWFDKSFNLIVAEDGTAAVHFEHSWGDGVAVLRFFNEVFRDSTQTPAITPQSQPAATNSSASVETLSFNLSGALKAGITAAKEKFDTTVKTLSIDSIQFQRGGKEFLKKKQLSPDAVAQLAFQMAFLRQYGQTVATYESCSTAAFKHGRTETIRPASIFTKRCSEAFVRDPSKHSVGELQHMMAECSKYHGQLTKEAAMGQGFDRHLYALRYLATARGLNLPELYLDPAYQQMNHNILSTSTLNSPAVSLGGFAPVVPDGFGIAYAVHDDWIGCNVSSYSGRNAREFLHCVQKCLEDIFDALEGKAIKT
The data set is described as follows: Tested against neonatal rat cardiac myocyte carnitine palmitoyltransferase 2.

Data set [2] addresses T2, Carnitine O-palmitoyltransferase 1, liver isoform (Rattus norvegicus) (UniProt P32198).
T2 sequence (whole entry): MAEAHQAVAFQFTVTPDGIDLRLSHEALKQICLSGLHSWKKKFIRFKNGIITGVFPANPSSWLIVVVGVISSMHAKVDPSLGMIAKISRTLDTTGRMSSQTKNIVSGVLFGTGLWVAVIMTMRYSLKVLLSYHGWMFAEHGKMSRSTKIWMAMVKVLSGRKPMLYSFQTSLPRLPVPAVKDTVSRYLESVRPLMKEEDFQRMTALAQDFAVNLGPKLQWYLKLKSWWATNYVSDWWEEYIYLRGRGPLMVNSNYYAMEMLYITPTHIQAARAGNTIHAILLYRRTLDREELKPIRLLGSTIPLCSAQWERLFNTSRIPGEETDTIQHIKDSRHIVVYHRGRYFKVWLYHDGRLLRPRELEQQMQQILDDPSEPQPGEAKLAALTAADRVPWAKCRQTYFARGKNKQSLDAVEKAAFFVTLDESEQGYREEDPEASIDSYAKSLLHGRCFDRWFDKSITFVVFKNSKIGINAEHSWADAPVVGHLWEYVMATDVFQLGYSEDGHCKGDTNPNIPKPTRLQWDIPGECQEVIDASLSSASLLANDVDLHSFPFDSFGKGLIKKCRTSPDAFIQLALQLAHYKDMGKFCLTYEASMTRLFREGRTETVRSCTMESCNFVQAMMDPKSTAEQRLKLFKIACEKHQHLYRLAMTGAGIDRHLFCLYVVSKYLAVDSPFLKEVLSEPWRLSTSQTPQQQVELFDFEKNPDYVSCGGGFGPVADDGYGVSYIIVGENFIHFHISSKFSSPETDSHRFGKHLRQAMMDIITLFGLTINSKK
The data set is described as follows: Percent inhibition was measured on rat liver carnitine palmitoyltransferase at 5 uM.

Data set [3] deals with T3, Carnitine O-palmitoyltransferase 1, muscle isoform (Rattus norvegicus, UniProt Q63704).
T3 sequence (Q63704 whole entry): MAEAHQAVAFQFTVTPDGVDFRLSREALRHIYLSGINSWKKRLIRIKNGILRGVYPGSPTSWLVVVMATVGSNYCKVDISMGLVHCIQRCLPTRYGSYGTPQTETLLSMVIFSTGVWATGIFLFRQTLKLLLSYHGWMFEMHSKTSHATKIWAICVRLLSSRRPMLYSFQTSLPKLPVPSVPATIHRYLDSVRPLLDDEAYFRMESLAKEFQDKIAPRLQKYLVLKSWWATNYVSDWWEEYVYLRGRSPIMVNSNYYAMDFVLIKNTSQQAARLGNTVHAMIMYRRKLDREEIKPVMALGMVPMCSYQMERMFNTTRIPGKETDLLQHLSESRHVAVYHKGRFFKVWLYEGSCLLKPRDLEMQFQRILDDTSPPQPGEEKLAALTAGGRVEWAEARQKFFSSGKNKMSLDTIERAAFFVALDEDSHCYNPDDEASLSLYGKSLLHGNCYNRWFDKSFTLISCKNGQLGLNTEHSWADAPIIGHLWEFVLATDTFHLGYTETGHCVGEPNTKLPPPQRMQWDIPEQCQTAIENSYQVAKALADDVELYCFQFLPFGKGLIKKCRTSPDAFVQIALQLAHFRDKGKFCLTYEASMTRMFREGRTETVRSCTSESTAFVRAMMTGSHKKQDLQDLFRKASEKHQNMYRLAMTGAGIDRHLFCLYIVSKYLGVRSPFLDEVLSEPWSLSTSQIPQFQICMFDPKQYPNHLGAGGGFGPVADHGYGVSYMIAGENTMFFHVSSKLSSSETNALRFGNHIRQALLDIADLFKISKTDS
The data set can be described thus: Tested against neonatal rat cardiac myocyte carnitine palmitoyltransferase 1; no effect.

The target in data set [4] is T3, Carnitine O-palmitoyltransferase 1, muscle isoform. The data set can be described thus: Tested against neonatal rat cardiac myocyte carnitine palmitoyltransferase 1.
Substrate in data set [5]: C[N+](C)(C)CC(N)CC(=O)[O-]
The data set is described as follows: (§1) Kinetic constants tested against pigeon breast carnitine acyltransferase. The note with it: Columba livia. The method, boiled down:
(§2)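 Purified pigeon breast CAT, 25 °C, 1 mL. Reverse: 100 mM MOPS, 5 mM EDTA, 0.25 mM CoASH; started with varying D,L-acetylcarnitine; read at 232 nm. Inhibitor at 0, 5.00 or 10.00 mM final; points mean of 2–5 determinations; nonlinear regression fit.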

Substrate in data set [6]: C[N+](C)(C)C[C@H](O)CC(=O)[O-]
The description is as §1. The note with it: Columba livia. The method, boiled down: as §2

In data set [1], `CC(C)(C)C[C@H](O)CC(=O)O` displayed a Ki of 2200 µM.
`CC(C)(C)C[C@@H](O)CC(=O)O`: in data set [1], the Ki was 6700 µM.
In data set [2], `C[N+](C)(C)CC(N)CC(=O)[O-]` (configuration not stated) displayed an inhibition of 64%.
As for `CC(C)(C)CC(N)CC(=O)O` (configuration not stated), the inhibition constant (Ki) result is “Not Active” in data set [3] and 20000 µM in data set [1].
In data set [2], `CC(=O)NC(CC(=O)[O-])C[N+](C)(C)C` (configuration not stated) came in with an inhibition of 15%.
For `CC(C)(C)CC(O)CC(=O)O` (configuration not stated), the Ki in data set [1] was determined as 2800 µM; in data set [4], 3600 µM.
On to `C[N+](C)(C)C[C@H](O)CC(=O)[O-]` [LEVOCARNITINE], for which the Ki in data set [1] and in data set [4] was 100 µM in each case.

B1: Carnitine O-acetyltransferase (Homo sapiens), P43155 (protein)
chain: MLAFAARTVVKPLGFLKPFSLMKASSRFKAHQDALPRLPVPPLQQSLDHYLKALQPIVSEEEWAHTKQLVDEFQASGGVGERLQKGLERRARKTENWLSEWWLKTAYLQYRQPVVIYSSPGVMLPKQDFVDLQGQLRFAAKLIEGVLDFKVMIDNETLPVEYLGGKPLCMNQYYQILSSCRVPGPKQDTVSNFSKTKKPPTHITVVHNYQFFELDVYHSDGTPLTADQIFVQLEKIWNSSLQTNKEPVGILTSNHRNSWAKAYNTLIKDKVNRDSVRSIQKSIFTVCLDATMPRVSEDVYRSHVAGQMLHGGGSRLNSGNRWFDKTLQFIVAEDGSCGLVYEHAAAEGPPIVTLLDYVIEYTKKPELVRSPLVPLPMPKKLRFNITPEIKSDIEKAKQNLSIMIQDLDITVMVFHHFGKDFPKSEKLSPDAFIQMALQLAYYRIYGQACATYESASLRMFHLGRTDTIRSASMDSLTFVKAMDDSSVTEHQKVELLRKAVQAHRGYTDRAIRGEAFDRHLLGLKLQAIEDLVSMPDIFMDTSYAIAMHFHLSTSQVPAKTDCVMFFGPVVPDGYGVCYNPMEAHINFSLSAYNSCAETNAARLAHYLEKALLDMRALLQSHPRAKL
As to B1, the Km in data set [5] is 3800 µM; in data set [6], 300 µM.

As a reminder, the Ki is the equilibrium dissociation constant of an inhibitor or competing ligand from its target. Lower therefore signals tighter binding. As a reminder, the inhibition is the drop in the measured response relative to a control, in per cent. Higher therefore signals a response far below the control. As usually defined, the Km is the substrate concentration at which the rate is half of its maximum.
